Laboratory results published in ChEMBL document CHEMBL4627246, “Pyroglutamide-Based P2X7 Receptor Antagonists Targeting Inflammatory Bowel Disease” (J Med Chem, 2020).
The source made the active and inactive calls. Unless noted, the rule behind the calls is not given here.

Assays:
[1] = biological target: T1, P2X purinoceptor 7 (Homo sapiens) (UniProt Q99572); assay: Inhibition of human P2X7 expressed in human HEK293 cells assessed as reduction in BzATP-stimulated TO-PRO-3 incorporation at 10 uM preincubated with compound and TO-PRO-3 for 15 mins prior to BzATP addition and measured after 1 hr by Fluo-3AM dye based flow cytometry relative to control; format: cell-based
T1 sequence (whole entry): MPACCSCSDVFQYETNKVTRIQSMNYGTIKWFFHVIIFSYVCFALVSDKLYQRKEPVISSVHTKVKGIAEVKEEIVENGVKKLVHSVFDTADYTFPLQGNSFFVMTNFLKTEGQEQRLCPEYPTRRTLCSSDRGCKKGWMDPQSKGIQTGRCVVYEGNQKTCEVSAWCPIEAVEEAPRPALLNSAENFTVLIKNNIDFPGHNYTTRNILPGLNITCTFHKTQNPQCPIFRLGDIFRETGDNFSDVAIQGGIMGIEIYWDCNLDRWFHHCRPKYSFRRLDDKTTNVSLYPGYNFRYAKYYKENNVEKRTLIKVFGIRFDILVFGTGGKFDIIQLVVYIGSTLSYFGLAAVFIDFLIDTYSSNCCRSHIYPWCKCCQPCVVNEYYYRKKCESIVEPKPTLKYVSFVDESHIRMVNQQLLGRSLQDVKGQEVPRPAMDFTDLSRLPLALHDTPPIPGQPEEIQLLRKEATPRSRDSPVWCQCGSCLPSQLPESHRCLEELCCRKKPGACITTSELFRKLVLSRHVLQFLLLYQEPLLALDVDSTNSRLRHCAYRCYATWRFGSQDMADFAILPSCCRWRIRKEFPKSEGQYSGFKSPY
Procedure, shortened: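 HEK-293 cells overexpressing human P2RX7 loaded with Fluo-3 AM, then incubated with TO-PRO-3 (large pore uptake) and propidium iodide (viability) plus compound (10⁻⁵ M single point) for 15 min before BzATP 100 µM. After 1 h, flow cytometry; percentage of Fluo-3/TO-PRO-3 double-positive cells calculated. Mean of n ≥ 2 with positive control.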

[2] = biological target: T2, P2X purinoceptor 1 (Homo sapiens) (UniProt P51575); assay: Antagonist activity at P2X1 receptor in human platelet assessed as inhibition of thrombin-induced platelet aggregation at 10 '-5 to 10^-6 mol/L pretreated with compound and LPS/BzATP for 10 mins followed by thrombin addition and measured for 8 mins by aggregometry analysis; format: cell-based
T2 sequence (whole entry): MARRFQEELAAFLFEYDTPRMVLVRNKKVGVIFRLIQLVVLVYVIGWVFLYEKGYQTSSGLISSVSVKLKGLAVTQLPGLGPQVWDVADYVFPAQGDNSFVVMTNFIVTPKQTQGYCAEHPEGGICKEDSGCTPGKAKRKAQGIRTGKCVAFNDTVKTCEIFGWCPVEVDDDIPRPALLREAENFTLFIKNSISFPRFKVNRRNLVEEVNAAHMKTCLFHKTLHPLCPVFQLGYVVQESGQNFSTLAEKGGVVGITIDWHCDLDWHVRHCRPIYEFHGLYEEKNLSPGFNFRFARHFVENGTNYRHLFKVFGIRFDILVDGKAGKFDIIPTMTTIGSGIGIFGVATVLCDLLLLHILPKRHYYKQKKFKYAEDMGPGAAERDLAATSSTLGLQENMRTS

[3] = biological target: T1, P2X purinoceptor 7 (Homo sapiens); assay: Antagonist activity at P2X7 receptor in human THP-1 cells assessed as inhibition of LPS and BzATP-induced IL-1beta production at 10^-5 mol/L pretreated with compound followed by LPS/BzATP addition and measured after 2 to 6 hrs by ELISA; format: cell-based
Procedure, shortened: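 THP-1 monocytes grown in RPMI 1640 + 10% FCS, differentiated to macrophages with PMA (100nM); 10^6 cells pretreated with antagonist at 10^-5 mol/L, then exposed to LPS 10 μmol/L plus BzATP 70 μmol/L at 37 °C, 5% CO2; IL1β quantified by ELISA in samples at 2, 4 and 6 h; mean ± SD, significance P<0.05.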

HEK293 = assay: Cytotoxicity against human HEK293 cells assessed as reduction in cell viability at 10^-5 mol/L incubated for 72 hrs; format: cell-based; conditions: hek293, 72 h, 10 µM
Procedure, shortened: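 Wild-type and P2RX7-transfected HEK293 cells exposed to compound for 72 hours; viability compared against untreated control.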

[4] = biological target: T1, P2X purinoceptor 7 (Homo sapiens); assay: Antagonist activity at P2X7 receptor in human THP-1 cells assessed as inhibition of LPS and BzATP-induced IL-1beta production at 10^-6 mol/L pretreated with compound followed by LPS/BzATP addition and measured after 2 to 6 hrs by ELISA; format: cell-based; conditions: TDE = time-dependent effect
Procedure, shortened: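 PMA (100nM)-differentiated THP-1 macrophages (RPMI 1640, 10% FCS), 10^6 cells, pretreated with antagonist at […], then challenged with LPS 10 μmol/L and BzATP 70 μmol/L at 37 °C, 5% CO2; IL1β measured by ELISA, including the 6 h point; mean ± SD, P<0.05 significant.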

P2X purinoceptor 7 = biological target: T3, P2X purinoceptor 7 (Homo sapiens, UniProt Q99572); assay: Displacement of [3H]-A804598 from human P2X7 expressed in human HEK293 cell membrane incubated for 1 hr by microplate scintillation counting method; format: cell membranes
T3 sequence (Q99572 whole entry): T1 sequence (whole entry)

[5] = Solubility of compound in saline at 1mg/ml; format: physicochemical; conditions: buffer
[6] = Metabolic stability in human liver microsomes assessed as intrinsic clearance at 0.2 mg/ml incubated for 60 mins by UPLC/MS-MS analysis; format: ADME, Microsome; conditions: read-out: CLH
[7] = biological target: T1, P2X purinoceptor 7 (Homo sapiens); assay: Antagonist activity at P2X7R in human THP1 cells assessed as inhibition of LPS and BzATP-induced ROS production at 10^-5 mol/L pretreated with compound followed by LPS/BzATP addition and measured up to 5 hrs by kinetic chemiluminescence based fluorometric analysis; format: cell-based; conditions: THP-1
Procedure, shortened: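 PMA-differentiated THP-1 macrophages (10^5 cells) in RPMI 1640 + 10% FBS pretreated with antagonist at 10^-5 mol/L, then LPS 10 μmol/L plus BzATP 70 μmol/L at 37 °C, 5% CO2; horseradish peroxidase (50 μg/mL) and luminol (50 μM) mixture added, chemiluminescence read on a fluorometer; cell-free H2O2 serves as positive control.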

[8] = Drug metabolism in mouse measured after 40 mins; format: ADME; conditions: read-out: Drug metabolism
[9] = Metabolic stability in human liver microsomes assessed as half life at 0.2 mg/ml incubated for 60 mins by UPLC/MS-MS analysis; format: ADME, Microsome
[10] = Metabolic stability in human hepatocytes; format: ADME, cell-based, Hepatocyte
[11] = biological target: T1, P2X purinoceptor 7 (Homo sapiens); assay: Antagonist activity at P2X7R in human THP1 cells assessed as inhibition of LPS and BzATP-induced IL-1beta expression by measuring increase in proIL-1beta expression in cell supernatant extract at 10^-6 mol/L pretreated with compound followed by LPS/BzATP addition and measured after 6 hrs by Western blot analysis; format: cell-based; conditions: THP-1

For O=C1N[C@H](C(=O)NCc2ccc(Cl)cc2Cl)C/C1=C\N1CCOCC1, the inhibition [1] was 56%.

Molecule COc1ccc(N2C(=O)CC[C@H]2C(=O)NCc2ccc(Cl)cc2Cl)cc1 has an inhibition [1] of 0%.

With O=C(NCc1ccc(Cl)cc1Cl)[C@@H]1COC(=O)N1c1cccs1 the Activity [2] was “inactive”, the inhibition [3] was “Active” and the Activity (HEK293) was “Non-Toxic”. For the same molecule, the inhibition [4] was “Tde”, the IC50 (P2X purinoceptor 7) was 15100 nM and the Ki (P2X purinoceptor 7) was 3110 nM. The solubility [5] was “Insoluble”, the microsomal CLint [6] was 663 µL/min/mg and the inhibition [1] was 80%. For the same molecule, the inhibition [7] was “Active”, the metabolised at 40 min [8] was 100% and the half-life [9] was 1.4 min.

For O=C(NCc1ccc(Cl)cc1Cl)[C@@H]1CCC(=O)N1c1cscn1, the Activity [2] was “inactive”, the inhibition [3] was “Active” and the Activity (HEK293) was “Non-Toxic”. For the same molecule, the inhibition [4] was “Tde”, the IC50 (P2X purinoceptor 7) was 384 nM and the Ki (P2X purinoceptor 7) was 78 nM. For the same molecule, the solubility [5] was “Insoluble”, the microsomal CLint [6] was 379 µL/min/mg and the inhibition [1] was 98%. For the same molecule, the inhibition [7] was “Active”, the Stability [10] was “Unstable” and the metabolised at 40 min [8] was 98%. It also gave a half-life [9] of 4.8 min.

Work on CN(Cc1ccccc1)C(=O)[C@@H]1CCC(=O)N1Cc1ccc(Cl)cc1Cl yielded an inhibition [1] of 0%.

With COc1ccc(NC(=O)[C@@H]2CCC(=O)N2)cc1OC the inhibition [1] was “inactive”.

CN(C)/C=C1\C[C@H]2C(=O)N(/C(=C/N(C)C)c3ccncc3)C(N(C)C)N2C1=O (stereo not given in full) gave an inhibition [1] of 0%.

With COc1cc(CNC(=O)[C@@H]2CCC(=O)N2)cc(OC)c1OC the inhibition [1] was “inactive”.

CN1CCN(/C=C2\C[C@@H](C(=O)NCc3ccc(Cl)cc3Cl)N(c3cccs3)C2=O)CC1 showed an inhibition [1] of 49%.

In the case of O=C(NCc1ccc(Cl)cc1Cl)[C@@H]1CCC(=O)N1c1ccsc1, the Activity [2] is reported as “inactive”, the inhibition [3] is reported as “Active” and the Activity (HEK293) is reported as “Non-Toxic”. The inhibition [4] was “Tde”, the IC50 (P2X purinoceptor 7) was 1250 nM and the Ki (P2X purinoceptor 7) was 256 nM. For the same molecule, the inhibition [11] was “Active”, the solubility [5] was “Insoluble” and the microsomal CLint [6] was 762 µL/min/mg. The inhibition [1] was 78%, the inhibition [7] was “Active” and the Stability [10] was “Unstable”. For the same molecule, the metabolised at 40 min [8] was 99.9% and the half-life [9] was 2.5 min.

Molecule COc1ccc(CN2C(=O)[C@@H]3C/C(=C\N(C)C)C(=O)N3C2N(C)C)c(OC)c1 (stereo not given in full) has an inhibition [1] of 0%.

Work on O=C(NCc1ccc(Cl)cc1Cl)[C@@H]1CCC(=O)N1Cc1ccc(Cl)cc1 yielded an inhibition [1] of 0%.

Molecule O=C(Nc1ccc(Cl)cc1Cl)[C@@H]1CCC(=O)N1Cc1ccccc1Cl has an inhibition [1] of 0%.

Molecule O=C(NCc1ccccc1Cl)[C@@H]1CCC(=O)N1Cc1ccccc1Cl has an inhibition [1] of 0%.

With O=C(NCc1ccccc1Cl)[C@@H]1CCC(=O)N1c1ccccc1 the inhibition [1] was 0%.

For COc1ccc(NC(=O)[C@@H]2C/C(=C\N(C)C)C(=O)N2)cc1, the inhibition [1] was 0%.

O=C(NCc1ccc(Cl)cc1Cl)[C@@H]1CCC(=O)N1c1ccc(Cl)cc1Cl gave an inhibition [1] of 0%.

Molecule COc1ccc(CNC(=O)[C@@H]2CCC(=O)N2Cc2ccc(Cl)cc2Cl)c(OC)c1 has an inhibition [1] of 0%.

With O=C(NCCc1ccc(Cl)cc1Cl)[C@@H]1CCC(=O)N1c1ccccc1 the inhibition [1] was 0%.

O=C(NCc1ccccc1Cl)[C@@H]1CCC(=O)N1Cc1ccc(Cl)cc1 gave an inhibition [1] of 0%.

For CCCCCCN1C(=O)[C@@H]2C/C(=C\N(C)C)C(=O)N2C1N(C)C (stereo not given in full), the inhibition [1] was 0%.

For O=C(NCc1ccc(Cl)cc1Cl)[C@@H]1CCC(=O)N1c1ccccc1, the inhibition [1] was 50% and the Stability [10] was “Unstable”.

Work on O=C(NCc1ccc(Cl)cc1Cl)[C@@H]1CCC(=O)N1C(c1ccc(Cl)cc1)c1ccc(Cl)cc1 yielded an inhibition [1] of 0%.
